Active and inactive are the calls of the source. The rule behind the calls is not given here.

One assay concerns J774. In words: Inhibition of mouse J774 cell survival by alamar blue viability assay. The assay is classed as functional, cell-based. The procedure, abridged: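 J774 cells were seeded at 10⁴ per well in […] with 10% FCS and penicillin/streptomycin and grown overnight. Compounds were then added for 48 h. Alamar Blue was added for a further 3 h and viability was read as fluorescence (ex 530, em 590 nm). There were at least three independent experiments, n = 5 each, and IC₅₀ was fitted.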
For orientation: The colour change of resazurin is a common sign of viable cells or microbes.

Assay [1] concerns Osteoclast. Briefly: Inhibition of mouse osteoclast survival. The class given is functional, cell-based. The procedure, abridged:
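Mouse bone marrow from femora and tibiae was grown 3 days with 100 ng/mL M-CSF. Adherent cells were seeded on dentine slices (4 × 10⁴ cells/mL) with 100 ng/mL RANKL and 25 ng/mL M-CSF for 7 days. Compounds were present for 72 h from day 4. TRAcP-positive cells with ≥3 nuclei were counted as % of vehicle. Three experiments, n = 5 each.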

The species entered for assay [2] is Homo sapiens. In words: Inhibition of RANKL-activated NF-kappaB.
For assay [3], the species on record is Homo sapiens. In words: Inhibition of TNF-alpha-activated NF-kappaB.
The test system of assay [4] is Osteoclast. In words: Apoptosis of osteoclast at 5 to 20 uM. The class given is functional, cell-based. The following applies: Homo sapiens.
For another assay, the system named is Osteoblast. In words: Effect on apoptosis of osteoblast. The class given is functional, cell-based. The settings on record: Homo sapiens.
A further assay relates to Hepatocyte. In words: Effect on apoptosis of hepatocyte. The following applies: Homo sapiens. The assay is classed as functional, cell-based.
Another assay concerns Macrophage. Briefly: Apoptosis of macrophage at 5 to 20 uM. The class given is functional, cell-based. The settings on record: Homo sapiens.
The subject of a further assay is Mus musculus. In words: Inhibition of ovariectomy-induced bone loss in C57/BL6 mouse at 5 mg/kg/day, ip. The assay is classed as functional, organism-based. The essentials: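 Nine-week-old female C57/BL6 mice were ovariectomized or sham-operated. Starting 2 days after surgery, they received 5 (mg/kg)/day intraperitoneally in corn oil for 21 days; controls received oil alone. The study ended on day 23. Bone at the right tibial metaphysis was measured by µCT at 5 µm resolution over 200 slices distal to the growth plate. Results are % change from sham, ±SEM, n = 6.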

As for `O=S(=O)(NCCCCO)c1ccccc1-c1ccc(F)cc1`, the concentration for half-maximal inhibition (IC50) with J774 is > 50 µM.
On the same count and under the same terms, the value for `CN(C)c1ccc(-c2ccc(S(=O)(=O)NCCCCCO)cc2)cc1` was 32 µM; that for `O=S(=O)(NCCCCCO)c1ccc(-c2ccc(Br)cc2)cc1` was 9 µM; that for `O=S(=O)(NCCCCO)c1ccc(-c2ccccc2I)cc1` was 5.5 µM.
Compound `O=S(=O)(NCCCCCO)c1ccc(-c2ccc(F)c(F)c2)cc1` showed a half-inhibitory concentration (IC50) in the assay on J774 of 16 µM.
Same read-out and setting: the value for `O=S(=O)(NCCCCCCO)c1ccc(-c2ccccc2)cc1` was 13 µM; that for `O=S(=O)(NCCCCCO)c1ccc(-c2ccc(F)cc2F)cc1` was 4.5 µM.
On to `O=S(=O)(NCCCCO)c1ccc(-c2ccccc2)cc1`, for which the half-maximal inhibitory concentration (IC50) in the assay with Osteoclast [1] was determined as 8 µM; in the assay with J774, 18 µM. Moreover, the result in the assay filed under Homo sapiens [2] and in the assay listed under Homo sapiens [3] was Active.
On to `O=C(OCCCCO)c1ccc(-c2ccccc2)cc1`, for which the result in the assay with Osteoclast [4], in the assay listed under Homo sapiens [2], in the assay with Macrophage and in the assay filed under Homo sapiens [3] was Active. The IC50 with Osteoblast is > 100 µM; with Osteoclast [1], 9 µM; with Hepatocyte it was > 200 µM.
In the assay with J774, `O=S(=O)(NCCCCO)c1ccc(-c2ccc(Br)cc2)cc1` displayed an IC50 of 8 µM.
On the same count and under the same terms, the value for `O=[N+]([O-])c1cccc(-c2ccc(S(=O)(=O)NCCCCO)cc2)c1` was 33 µM; that for `Cc1cc(S(=O)(=O)NCCCCO)ccc1-c1ccc(F)cc1` was 2.5 µM; that for `O=S(=O)(NCCCCCO)c1ccc(-c2ccccc2)cc1` was 18 µM.
On the same count and under the same terms, in the case of `Cc1cccc(-c2ccc(S(=O)(=O)NCCCCO)cc2)c1` it was 28 µM; in that of `O=S(=O)(NCCCCO)c1ccc(-c2ccc(OC(F)(F)F)cc2)cc1`, 8 µM.
On to `Cc1cc(S(=O)(=O)NCCCCO)ccc1-c1ccc(F)cc1F`, for which the half-maximal inhibitory concentration (IC50) was 0.15 µM with Osteoclast [1] and 0.8 µM with J774. The outcome in the assay listed under Homo sapiens [2], with Mus musculus and in the assay listed under Homo sapiens [3] was Active.
Consider `COc1ccccc1-c1ccc(S(=O)(=O)NCCCCCO)cc1`, for which the half-inhibitory concentration (IC50) with J774 was determined as 31 µM.
Still for that read-out and setting: the value for `O=S(=O)(NCCCO)c1ccc(-c2ccccc2)cc1` was > 50 µM; that for `Cc1ccc(-c2ccc(S(=O)(=O)NCCCCCO)cc2)cc1` was 13 µM.
On the same count and under the same terms, in the case of `O=S(=O)(NCCCCCO)c1ccc(-c2ccc(-c3ccccc3)cc2)cc1` it was 33 µM; in that of `O=S(=O)(NCCCCO)c1ccc(-c2ccc(C(F)(F)F)cc2)c(F)c1`, 5.5 µM.
On the same count and under the same terms, in the case of `N#Cc1ccc(-c2ccc(S(=O)(=O)NCCCCCO)cc2)cc1` it was 12 µM; in that of `O=C(O)c1ccc(-c2ccc(S(=O)(=O)NCCCCCO)cc2)cc1`, 33 µM; in that of `O=S(=O)(NCCCCO)c1ccc(-c2ccccc2)cc1C(F)(F)F`, 4.5 µM.
Consider `COc1cc(S(=O)(=O)NCCCCCO)ccc1-c1ccc(F)cc1F`, for which, in the assay with J774, the IC50 was 33 µM.
Still for that read-out and setting: in the case of `CSc1ccc(-c2ccc(S(=O)(=O)NCCCCO)cc2)cc1` it was 35 µM; in that of `CC(=O)c1ccc(-c2ccc(S(=O)(=O)NCCCCCO)cc2)cc1`, 11 µM.
The same measure, in the same setting: the value for `O=S(=O)(NCCCCCO)c1ccc(-c2ccc(C(F)(F)F)cc2C(F)(F)F)cc1` was 2 µM; that for `O=S(=O)(NCCCCO)c1ccc(-c2ccc(C(F)(F)F)cc2)cc1F` was 5 µM; that for `O=S(=O)(NCCCCO)c1cccc(-c2ccc(C(F)(F)F)cc2)c1` was > 50 µM.
Take `O=S(=O)(NCCCCO)c1ccc(-c2ccccc2C(F)(F)F)cc1`: the half-inhibitory concentration (IC50) in the assay with J774 was 6 µM.
Same read-out and setting: in the case of `O=S(=O)(NCCCCO)c1ccc(-c2ccc(F)cc2)cc1` it was 8 µM; in that of `O=S(=O)(NCCCCO)c1ccc(-c2ccc(Br)cc2F)cc1`, 3 µM; in that of `O=[N+]([O-])c1ccccc1-c1ccc(S(=O)(=O)NCCCCO)cc1`, 2 µM.
`O=S(=O)(NCCCCO)c1ccc(-c2ccc(F)cc2F)c(C(F)(F)F)c1` had an IC50 with J774 of 0.7 µM.
Still for that read-out and setting: the value for `O=S(=O)(NCCCCCO)c1ccc(-c2ccc(Cl)cc2Cl)cc1` was 2.5 µM; that for `O=S(=O)(NCCCCO)c1ccc(-c2ccc(C(F)(F)F)cc2)cc1` was 5 µM; that for `Nc1ccccc1-c1ccc(S(=O)(=O)NCCCCO)cc1` was 24 µM.
Still for that read-out and setting: the value for `O=S(=O)(NCCCCCO)c1ccc(-c2ccc(O)cc2)cc1` was 21 µM.

In general, IC50 refers to the midpoint of a concentration-inhibition curve. High values mean lower potency, low ones higher potency.

For the origin of these results see ChEMBL document CHEMBL1138201, “Development and characterization of biphenylsulfonamides as novel inhibitors of bone resorption” (J Med Chem, 2006).
